Mot1-301 SUMO – yeast Mot1-301 growth rescue at high temperature, primary screen, SUMOylation pathway inhibitor project, S. cerevisiae, ATP luminescence, 38.5C. hit rate 1% among 320,000. S. cerevisiae Mot1-301 growth rescue; percent above DMSO median, 100 means doubled. growth rescue, % at 18.8 µM. AID 2716, 2010;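 active = every valid replicate shows activation above 250% relative to neutral control wells; inactive = the rest, any valid replicate at or below 250%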;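 note: OY570 slx delta 5 strain wells were the positive control but not used for scaling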
WT yeast gro inh – growth inhibition of WT strain, primary screen, mitochondrial fusion inhibitor project, WT and mutant strains, chemical genetic; mitochondrial fusion phenotypic screen; inhibition, % at 10 µM; hit rate 2.1% among 190,000; AID 1362, 2008; in the data active = inhibition above about 58%; tested in S. cerevisiae
CSC inhib – cancer stem cell viability inhibitors, primary screen, luminescence; cancer stem cell-like cells viability; inhibition, % at 7.5 µM; hit rate 1.1% among 300,000; in the data active = inhibition above about 75%; inconclusive = no clear call, values can overlap the other calls; tested in HMLE shEcad cells
Efflux pump inh – inhibitors of Candida efflux pumps in yeast, primary screen, S. cerevisiae, Nile Red, multiplex | S. cerevisiae Candida pump triplex | inhibition, % at 10 µM | hit rate 0.44% among 330,000;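 active = plate passing quality check with inhibition over a set limit, or well fluorescence over plate mean plus 4 SD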;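 note: Nile Red retained in pooled yeast measured as flow cytometry median fluorescence; 0% = buffer negative control and 100% = Enniatin B positive control; higher means more Nile Red kept so more efflux inhibition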
T cruzi repl – inhibitors of intracellular T. cruzi growth, primary screen, luminescence, NIH3T3 host cells. hit rate 1.4% among 300,000. inhibition, % (no concentration beside the values). T. cruzi beta-gal in NIH3T3, 90 h. AID 1885, 2009;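 active = mean inhibition across valid replicates above about 55%, limit read from the data; inconclusive = mean below that limit but half or more replicates reach it; inactive = mean below it, under half of replicates reach it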;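 note: signal also drops with host cell toxicity which is not excluded here; 0% = plate median of DMSO wells and 100% = zero luminescence signal; higher percent means less beta-gal luminescence so fewer parasites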
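Read-out: Parasite load inhibition, % | Test system: Mouse NIH/3T3 fibroblasts infected with β-gal-expressing T. cruzi Tulahuen C4 | Amount: 5,000 cells/well | Medium: DMEM, 2% fetal bovine serum | Signal: GalScreen β-gal luminescence, detergent lysis, 60 min | Timing: 3 h attach, ≥90 h co-culture | Also added: Tulahuen C4 trypomastigotes, 5000/well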
Beta apoptosis – inhibitors of cytokine-induced beta cell apoptosis, primary screen, luminescence | hit rate 0.8% among 300,000 | protection from apoptosis, % (test concentration not listed) | INS-1E cytokine-induced death, ATP luminescence, 48 h; percent of positive-control rescue, neutral wells zero;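 active = Every replicate reaches about 75%, or at least half do and their mean reaches it too, limit read from the data; inconclusive = At least half of replicates reach the limit but their mean does not; inactive = Under half of replicates reach the limit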;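 note: 0% = cytokine-treated negative control wells and 100% = positive control rescue; higher means more ATP so stronger rescue from cytokine killing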
Cmpd fluor yeast – compound fluorescence in yeast efflux pump counter-screen; shares compounds with Efflux pump inh; S. cerevisiae AD/pABC3, flow cytometry; fluorescence ratio to DMSO, % at 10 µM; AID 588517; hit rate 4% among 1,700;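 active = fluorescence ratio to DMSO above its plate's cutoff, the plate mean ratio plus 5 SD, cut at about 210% in these data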;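 note: unstained yeast with no Nile Red so the signal is compound autofluorescence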
Mdr1 pump inh – inhibitors of Candida albicans Mdr1 efflux, confirmation, flow cytometry, singleplex, Cherry Pick1 set | shares compounds with Efflux pump inh | S. cerevisiae AD/CaMDR1, Nile Red efflux | inhibition, % at 10 µM | hit rate 1% among 1,700; in the data active = inhibition above about 26%;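 note: 0% = DMSO vehicle and 100% = reference inhibitor; higher means more Nile Red retained so more efflux inhibition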
CaCdr2 efflux inh – inhibitors of Candida albicans Cdr2 efflux pump, confirmation, S. cerevisiae AD/CaCDR2, flow cytometry, cherry pick 1, singleplex; shares compounds with Efflux pump inh; Nile Red retention; Nile Red retention ratio vs DMSO, % at 10 µM; hit rate 4% among 1,700; AID 588520, 2011; in the data active = Nile Red retention ratio vs DMSO above about 190%;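 note: higher ratio means more blocking of Cdr2 efflux of the dye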
CaCdr1 efflux inh – inhibitors of Candida albicans Cdr1 efflux pump, confirmation, S. cerevisiae AD/CaCDR1, flow cytometry, cherry pick 1, singleplex | shares compounds with Efflux pump inh | Nile Red efflux | inhibition, % at 10 µM | hit rate 1% among 1,700;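 active = inhibition above the screen-wide mean plus twice its standard deviation, cut at about 32% in these data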
* = called active by the depositor; ? = inconclusive; · = not tested or not shown; + = active, no number. In the library only some 4.8% were active in any assay of this set; here they are far more common.

SMILES	Mot1-301 SUMO	WT yeast gro inh	CSC inhib	Efflux pump inh	T cruzi repl	Beta apoptosis	Cmpd fluor yeast	Mdr1 pump inh	CaCdr2 efflux inh	CaCdr1 efflux inh
Cc1nn(-c2ccccc2)c(Cl)c1C(=O)Nc1nnc(C2CCCCC2)s1	151	6	6	0	6	6	·	·	·	·
CSc1cccc(CN2CCC(CO)(Cc3cccc(C(F)(F)F)c3)CC2)c1	12	57	31	0	43	4	·	·	·	·
CCCN(C(=O)c1cccc(-n2cccc2)c1)c1c(N)n(Cc2ccccc2)c(=O)[nH]c1=O	-9	·	4	0	5	-5	·	·	·	·
CC[n+]1ccc(/C=C/c2c[nH]c3ccccc23)cc1	-3	·	12	2.3*	70*	73	217	3	102	0
CCCSc1nnc(-c2c[nH]c3ccccc23)n1C	-1	-16	19	0.5*	3	0	80	0	93	0
COc1ccc2nc(C)cc(Sc3nc4ccccc4s3)c2c1	44	·	59	1.0*	0	-47	89	0	98	0
CCCC/C(O)=C1\C(=O)CC(C)(C)CC1=NCCCCCC(=O)O	-21	-6	-14	0	-2	3	·	·	·	·
Cc1ccc(Nc2nc(-c3cccnc3)nc3ccccc23)cc1	-9	·	65	0	52	·	·	·	·	·
CCOC(=O)N1CCN(CCC(=O)Nc2ccc(OC(F)(F)F)cc2)CC1	2	-8	-11	0	-39	-1	·	·	·	·
O=c1[nH]ncc(N2CCCC2)c1Cl	-6	1	2	0	-9	-4	·	·	·	·
CN(C(=O)COC(=O)c1ccc2c(=O)n3c(nc2c1)CCC3)C1CCS(=O)(=O)C1 (stereo not given)	51	14	-31	0	-1	-3	·	·	·	·
Cc1ccc(NC(=O)CN(C)C(=O)C2CC(=O)N(Cc3ccccc3)C2)cc1 (stereo not given)	14	·	·	0	-7	-5	·	·	·	·
CCOC(=O)c1ccc(-n2cc(C(=O)c3cccnc3)nn2)cc1	-4	·	-1	0	-7	-3	·	·	·	·
O=C1c2ccccc2NC(c2ccccc2)N1Cc1ccccc1 (stereo not given)	-3	·	4	0	18	-1	·	·	·	·
COc1cc(NC(=O)COC(C)=O)c(C)cc1[N+](=O)[O-]	-3	0	-14	0	-23	-7	·	·	·	·
O=C(O)c1ccccc1C(=O)Nc1ccc(-n2ccc(C(F)(F)F)n2)cc1	-4	·	-5	0	-1	-9	·	·	·	·
Cc1cc(C)c(NC(=O)CSc2nnc(-c3ccncc3)n2Cc2ccco2)c(Cl)c1	-26	9	15	1.3*	6	-1	92	0	100	0
O=C1/C(=C\c2ccco2)CCC/C1=C\c1ccco1	-19	1	-8	60*	-11	-5	98	0	105	0
Cc1c(C#N)c(NC(=O)CCl)n(Cc2ccccc2)c1C	-28	-24	33	0	?	3	·	·	·	·
COc1ccc(-n2c(Cc3cccn3C)nnc2SCC(=O)Nc2cccc(OC)c2)cc1	11	1	-16	0	4	-11	·	·	·	·
CCc1ccc(NC(=O)C(NS(=O)(=O)c2ccc3c(c2)CCN3C(C)=O)C(C)C)cc1 (stereo not given)	9	·	-3	1.6*	-5	0	105	0	89	0
CN(C)S(=O)(=O)c1cccc(COC(=O)CCNC(=O)c2ccc([N+](=O)[O-])cc2)c1	·	·	·	0	·	·	·	·	·	·
CCC(Sc1nncn1C)C(=O)Nc1ccccc1OC (stereo not given)	-19	-5	3	0.5*	-6	5	106	0	96	0
Nc1nnc(SCC(=O)NNC(=O)c2ccc(Cl)cc2)s1	0	·	-8	93*	·	-6	80	0	93	0
COc1ccc2c(c1)c(/C=C/c1cc[n+](C)cc1)cn2C	7	·	-25	16*	41	49	+	4	136	6
SMILES	Mot1-301 SUMO	WT yeast gro inh	CSC inhib	Efflux pump inh	T cruzi repl	Beta apoptosis	Cmpd fluor yeast	Mdr1 pump inh	CaCdr2 efflux inh	CaCdr1 efflux inh
CCSc1nc2c(c(=O)[nH]1)C(c1ccncc1)C(C(=O)OC(C)C)=C(C)N2 (stereo not given)	1	-5	-1	0.4*	3	·	92	0	107	0
COc1ccc(Cl)cc1NC(=O)C/C(C)=N/NC(=O)Cc1ccccc1	-6	-4	-1	1	5	2	·	·	·	·
O=C(c1cc2c(ccc3ccccc32)o1)N1CCN(c2ncc(C(F)(F)F)cc2Cl)CC1	-7	11	8	52*	-8	3	102	0	93	0
Cc1cc(C(=O)Nc2ncn[nH]2)ccc1[N+](=O)[O-]	226	-3	-10	0	-18	2	·	·	·	·
Cc1ccc(S(=O)(=O)Nc2ccc(-n3cnnn3)cc2)cc1	15	·	13	0.9*	0	-1	103	0	101	0
CNC(=S)Nc1ccc(C)cc1	-14	-2	12	11*	-5	-3	100	0	102	0
Cc1ccccc1OCC(=O)Nc1nnc(C2CCCCC2)s1	2	·	-4	0	0	0	102	0	99	0
COc1ccc(NC(=O)CSc2nnc(Cc3cccn3C)n2CCc2ccccc2)c(OC)c1	-10	-1	-1	6.7*	1	-4	79	0	91	0
COc1ccc(-n2c(N)c(C(=O)Nc3c(C)n(C)n(-c4ccccc4)c3=O)c3nc4ccccc4nc32)cc1	67	·	8	0.8*	6	5	110	0	108	0
CC/C(=N/Nc1ccccc1C)c1cnnc(SC)n1	17	-8	4	0	10	1	·	·	·	·

High-throughput results deposited in PubChem by several laboratories.
